The values that follow come from ChEMBL document CHEMBL2157924, “Cyclobutane derivatives as novel nonpeptidic small molecule agonists of glucagon-like peptide-1 receptor” (J Med Chem, 2012).

Calls of active or inactive are those of the source. No cut-off for these calls is given here.

In assay [1] the target is T1, Glucagon-like peptide 2 receptor (Homo sapiens) (UniProt O95838).
T1 sequence (whole entry): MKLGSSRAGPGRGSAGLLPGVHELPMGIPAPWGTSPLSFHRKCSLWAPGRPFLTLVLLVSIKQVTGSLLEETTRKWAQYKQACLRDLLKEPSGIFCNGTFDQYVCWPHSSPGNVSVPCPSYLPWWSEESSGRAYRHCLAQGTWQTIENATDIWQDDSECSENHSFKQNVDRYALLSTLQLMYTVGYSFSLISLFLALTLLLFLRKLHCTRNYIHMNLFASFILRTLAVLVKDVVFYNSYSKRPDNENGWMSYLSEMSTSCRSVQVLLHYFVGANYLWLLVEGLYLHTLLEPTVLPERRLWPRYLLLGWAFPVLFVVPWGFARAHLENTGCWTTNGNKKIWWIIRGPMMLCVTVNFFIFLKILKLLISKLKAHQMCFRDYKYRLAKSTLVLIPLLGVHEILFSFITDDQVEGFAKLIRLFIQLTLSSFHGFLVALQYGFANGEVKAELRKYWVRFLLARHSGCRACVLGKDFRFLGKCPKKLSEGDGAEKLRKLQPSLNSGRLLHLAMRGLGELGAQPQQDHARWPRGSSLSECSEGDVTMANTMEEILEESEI
Briefly: Agonist activity at human GLP2R expressed in HEK293 cells assessed as stimulation of cAMP levels incubated for 6 hrs by multiple response element/cAMP response element (MRE/CRE)-driven reporter gene assay. The format is functional, cell-based. The essentials: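 HEK293 cells transiently cotransfected with human GLP-2 receptor or glucagon receptor expression vector plus a luciferase reporter carrying three copies of multiple response element and one cAMP response element. Luciferase activity at different compound concentrations was expressed relative to the respective native peptide (GLP-2 or glucagon, 100%). Mean ± SEM of triplicate experiments.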
In general terms: Cyclic AMP is a second messenger, typically raised through Gs and lowered through Gi signalling.

Assay [2] concerns the target T2, Glucagon-like peptide 1 receptor (Rattus norvegicus) (UniProt P32301).
T2 sequence (whole entry): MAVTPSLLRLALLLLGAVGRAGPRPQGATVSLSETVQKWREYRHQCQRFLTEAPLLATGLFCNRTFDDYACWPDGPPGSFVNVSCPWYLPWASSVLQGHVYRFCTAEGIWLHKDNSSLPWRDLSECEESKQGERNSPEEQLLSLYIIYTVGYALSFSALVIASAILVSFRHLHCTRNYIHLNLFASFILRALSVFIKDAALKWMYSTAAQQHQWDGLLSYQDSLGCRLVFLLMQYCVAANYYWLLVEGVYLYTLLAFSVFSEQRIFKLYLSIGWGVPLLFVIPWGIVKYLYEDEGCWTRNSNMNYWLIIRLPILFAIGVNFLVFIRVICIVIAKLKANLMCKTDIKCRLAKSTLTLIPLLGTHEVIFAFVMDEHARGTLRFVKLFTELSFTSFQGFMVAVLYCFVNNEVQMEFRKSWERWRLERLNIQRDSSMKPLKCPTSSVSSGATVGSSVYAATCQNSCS
Nature of the assay: Inhibition of [125I]GLP1 (7-36) amide binding to rat GLP1R expressed in HEK293 cells relative to untreated control. It counts as cell-based. Also on record: concentration or dose not given beside the values. To be noted: concentration not given here. The gist of the method: (§1)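 Membranes (17 μg protein) from HEK293 cells stably expressing rat GLP-1R were preincubated 5 h at 4 °C with FlashBlue beads (150 μg). Then 40 pM [125I]GLP-1(7−36) amide or [125I]Exendin(9−39) was added with aprotinin 2 μg/mL, leupeptin 100 μM and test compound at varied concentrations. Incubated overnight at 4 °C, then bound radioactivity counted. Mean ± SEM of two independent experiments.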

The target of assay [3] is T2, Glucagon-like peptide 1 receptor (Rattus norvegicus). Briefly: Inhibition of [125I]Exendin (9-39) binding to rat GLP1R expressed in HEK293 cells. The format is cell-based. Also on record: concentration or dose not given beside the values. The following applies: concentration not given here. The gist of the method: as §1
Assay [4] concerns the target T3, Glucagon-like peptide 1 receptor (Rattus norvegicus, UniProt P32301).
T3 sequence (P32301 whole entry): T2 sequence (whole entry)
Nature of the assay: Inhibition of [125I]GLP1 (7-36) amide binding to rat GLP1R expressed in HEK293 cells. The format is cell-based. The essentials: as §1

For assay [5], the target named is T2, Glucagon-like peptide 1 receptor (Rattus norvegicus). Briefly: Agonist activity at rat GLP1R expressed in HEK293 cells assessed as stimulation of cAMP levels incubated for 6 hrs by multiple response element/cAMP response element (MRE/CRE)-driven reporter gene assay relative to 10 nM GLP1. It counts as functional, cell-based. The gist of the method:
(§2)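 Stable HEK293 line co-expressing rat GLP-1R (pCMV-Tag2B) and a luciferase reporter with 3× MRE plus 1× CRE, seeded at 40000 cells/well and cultured overnight. Compounds in DMSO or GLP-1(7−37) were added for 6 h, then cells were lysed and luciferase read (Steady-Glo). The 10 nM GLP-1 maximum was taken as 100%. Mean ± SEM of two independent experiments; some values come from a single run.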

The target in assay [6] is T3, Glucagon-like peptide 1 receptor. Briefly: Agonist activity at rat GLP1R expressed in HEK293 cells assessed as stimulation of cAMP levels incubated for 6 hrs by multiple response element/cAMP response element (MRE/CRE)-driven reporter gene assay. The format is functional, cell-based. The essentials: as §2

Regarding `CC[C@H](C)[C@H](NC(=O)[C@H](Cc1ccccc1)NC(=O)[C@H](CC(=O)O)NC(=O)[C@H](CCCNC(=N)N)NC(=O)[C@H](C)NC(=O)[C@H](C)NC(=O)[C@H](CC(C)C)NC(=O)[C@H](CC(N)=O)NC(=O)[C@H](CC(=O)O)NC(=O)[C@H](CC(C)C)NC(=O)[C@@H](NC(=O)[C@@H](NC(=O)[C@H](CC(N)=O)NC(=O)[C@H](CCSC)NC(=O)[C@H](CCC(=O)O)NC(=O)[C@H](CC(=O)O)NC(=O)[C@H](CO)NC(=O)[C@H](Cc1ccccc1)NC(=O)[C@H](CO)NC(=O)CNC(=O)[C@H](CC(=O)O)NC(=O)[C@H](C)NC(=O)[C@@H](N)Cc1cnc[nH]1)[C@@H](C)O)[C@@H](C)CC)C(=O)N[C@@H](CC(N)=O)C(=O)N[C@@H](Cc1c[nH]c2ccccc12)C(=O)N[C@@H](CC(C)C)C(=O)N[C@H](C(=O)N[C@@H](CCC(N)=O)C(=O)N[C@H](C(=O)N[C@@H](CCCCN)C(=O)N[C@H](C(=O)N[C@H](C(=O)N[C@@H](CC(=O)O)C(=O)N[C@@H](CCCNC(=N)N)C(=O)O)[C@@H](C)O)[C@@H](C)CC)[C@@H](C)O)[C@@H](C)CC`, the result in assay [1] was Active.
For orientation: inhibition means the share of the control response that was lost under treatment. One may read the IC50 as the concentration that inhibits the measured activity by half. The term EC50 denotes the concentration at which the effect is half-maximal. Regarding `COc1cc([C@H]2[C@](NC(=O)c3ccc(NC(=O)C(C)(C)C)cc3)(C(=O)O)[C@@H](c3ccc(OC(=O)c4cccs4)c(OC)c3)[C@]2(NC(=O)c2ccc(NC(=O)C(C)(C)C)cc2)C(=O)O)ccc1OC(=O)c1cccs1`, the inhibition in assay [2] is 47.6%; in assay [3], 33.4%. This compound displayed an IC50 in assay [4] of 500 nM. The Efficacy in assay [5] came out at 60.8%. Also, the EC50 in assay [6] was determined as 1110 nM.
For `COc1cc([C@H]2[C@](NC(=O)c3ccc(NC(=O)OC(C)(C)C)cc3)(C(=O)O)[C@@H](c3ccc(OC(=O)C4CCCCC4)c(OC)c3)[C@]2(NC(=O)c2ccc(NC(=O)OC(C)(C)C)cc2)C(=O)O)ccc1OC(=O)C1CCCCC1` the same measures were less than 15%, less than 15%, greater than 20000 nM, less than 15% and greater than 20000 nM.
For `CCC(=O)Oc1ccc([C@H]2[C@](NC(=O)c3ccc(NC(=O)OC(C)(C)C)cc3)(C(=O)O)[C@@H](c3ccc(OC(=O)CC)c(OC)c3)[C@]2(NC(=O)c2ccc(NC(=O)OC(C)(C)C)cc2)C(=O)O)cc1OC`, in that order: 86%, 68.3%, 2700 nM, 91% and 2500 nM.
For `COc1cc([C@H]2[C@](NC(=O)c3ccc(NC(C)=O)cc3)(C(=O)O)[C@@H](c3ccc(OC(=O)c4cccs4)c(OC)c3)[C@]2(NC(=O)c2ccc(NC(C)=O)cc2)C(=O)O)ccc1OC(=O)c1cccs1` the same measures were 55.4%, 30.6%, 2310 nM, 61.1% and 118 nM.
As to `COc1cccc([C@H]2[C@](NC(=O)c3ccc(NC(=O)OC(C)(C)C)cc3)(C(=O)O)[C@@H](c3cccc(OC)c3)[C@]2(NC(=O)c2ccc(NC(=O)OC(C)(C)C)cc2)C(=O)O)c1`, the inhibition in assay [2] and in assay [3] was less than 15% throughout. For the same compound, the IC50 in assay [4] is greater than 20000 nM. The Efficacy in assay [5] is less than 15%. Besides, the concentration giving a half-maximal response (EC50) in assay [6] was greater than 20000 nM.
`CCC(=O)Nc1ccc(C(=O)N[C@]2(C(=O)O)[C@H](c3ccc(OC(=O)c4cccs4)c(OC)c3)[C@@](NC(=O)c3ccc(NC(=O)CC)cc3)(C(=O)O)[C@@H]2c2ccc(OC(=O)c3cccs3)c(OC)c2)cc1`: the figures for the inhibition in assay [2] and in assay [3] were 75.2% and 36.1%, respectively. Besides, the IC50 in assay [4] stood at 4900 nM. Moreover, the Efficacy in assay [5] was 48.4%. In assay [6], the EC50 was determined as 696 nM.
For `CCCOc1ccc([C@H]2[C@](NC(=O)c3ccc(NC(=O)OC(C)(C)C)cc3)(C(=O)O)[C@@H](c3ccc(OCCC)cc3)[C@]2(NC(=O)c2ccc(NC(=O)OC(C)(C)C)cc2)C(=O)O)cc1`, in that order: less than 15%, less than 15%, greater than 20000 nM, less than 15% and greater than 20000 nM.
For `CCOC(=O)CNC(=O)Nc1ccc(C(=O)N[C@]2(C(=O)O)[C@H](c3ccc(OC(=O)c4cccs4)c(OC)c3)[C@@](NC(=O)c3ccc(NC(=O)NCC(=O)OCC)cc3)(C(=O)O)[C@@H]2c2ccc(OC(=O)c3cccs3)c(OC)c2)cc1`, in that order: 43.8%, 37.9%, 4300 nM, 33.7% and 4500 nM.
For `COc1cc([C@H]2[C@](NC(=O)c3ccc(NC(=S)Nc4cccc5ccccc45)cc3)(C(=O)O)[C@@H](c3ccc(OC(=O)c4cccs4)c(OC)c3)[C@]2(NC(=O)c2ccc(NC(=S)Nc3cccc4ccccc34)cc2)C(=O)O)ccc1OC(=O)c1cccs1` the same measures were 57.4%, 52.3%, 3000 nM, 29.8% and 2120 nM.
For `COc1cc([C@H]2[C@](NC(=O)c3ccc(NC(=O)OC(C)(C)C)cc3)(C(N)=O)[C@@H](c3ccc(OC(=O)c4cccs4)c(OC)c3)[C@]2(NC(=O)c2ccc(NC(=O)OC(C)(C)C)cc2)C(N)=O)ccc1OC(=O)c1cccs1`, the inhibition in assay [2] and in assay [3] was less than 15% in each case. The IC50 in assay [4] was greater than 20000 nM. Moreover, the Efficacy in assay [5] is less than 15%. The EC50 in assay [6] is greater than 20000 nM.
Turning to `COc1cc([C@H]2[C@](NC(=O)c3ccc(NC(=O)OC(C)(C)C)cc3)(C(=O)O)[C@@H](c3ccc(OCc4ccc(F)cc4)c(OC)c3)[C@]2(NC(=O)c2ccc(NC(=O)OC(C)(C)C)cc2)C(=O)O)ccc1OCc1ccc(F)cc1`, the inhibition in assay [2] and in assay [3] was less than 15% in each case. The compound further showed an IC50 in assay [4] greater than 20000 nM. Also, the Efficacy in assay [5] was less than 15%. The EC50 in assay [6] is greater than 20000 nM.
Consider `COc1cc([C@H]2[C@](NC(=O)c3ccc(NC(=O)C4CCC4)cc3)(C(=O)O)[C@@H](c3ccc(OC(=O)c4cccs4)c(OC)c3)[C@]2(NC(=O)c2ccc(NC(=O)C3CCC3)cc2)C(=O)O)ccc1OC(=O)c1cccs1`, for which the results for the inhibition in assay [2] and in assay [3] were 53.6% and 45.6%, respectively. Besides, in assay [4], the IC50 came to 1200 nM. Further, the Efficacy in assay [5] turned out to be 87.5%. For the same compound, the EC50 in assay [6] was 749 nM.
